Paper PMC3156442 (Molecular bioSystems, 2010)

Experiments:
[1] = tested on: Jurkat cells; assay: Cellular uptake of FITC-labelled LPs by flow cytometry; assay type: cell-based, human; conditions: 10 μM, 10 min, 37 °C
[2] = tested on: Jurkat cells; assay: LDH release cytotoxicity; assay type: cell-based, human; conditions: 10 μM, 37 °C; for Cytotoxicity by LDH release (in words): 10 min or 60 min
Procedure, shortened: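 Jurkat cells exposed to 10 μM lipopeptide at 37 °C for 10 or 60 min, then the plate was centrifuged at 250 × g for 4 min. Released LDH in the supernatant was read using tetrazolium substrate (RT, 30 min, dark) at 490 nm. Controls were spontaneous release, lysis-solution maximum, volume correction and medium background. % cytotoxicity = (experimental − spontaneous)/(maximum − spontaneous) × 100. Triplicate.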

Compound: CCCCCCCCCCCCCC(=O)NCCC(=O)N[C@H](CCCNC(=N)N)C(=O)N[C@H](CCCNC(=N)N)C(=O)N[C@H](CCCNC(=N)N)C(=O)N[C@H](CCCNC(=N)N)C(=O)N[C@H](CCCNC(=N)N)C(=O)N[C@H](CCCNC(=N)N)C(=O)N[C@H](CCCNC(=N)N)C(=O)N[C@H](CCCNC(=N)N)C(=O)N[C@H](CCCNC(=N)N)C(=O)N[C@H](CCCNC(=N)N)C(=O)N[C@H](CCCNC(=N)N)C(=O)N[C@@H](CCCCNC(=S)Nc1ccc2c(c1)C(=O)OC21c2ccc(O)cc2Oc2cc(O)ccc21)C(N)=O [C14dR11]
- Signal intensity relative to C14R11 (C14R11 set as 1) [1]: 5 fold
- Cytotoxicity (LDH release, % of maximum) ([2]; 60 min, triplicate, mean ± SD): 5.97 ± 0.9%

Compound: CCCCCCCCCCCC(=O)NCCC(=O)N[C@@H](CCCNC(=N)N)C(=O)N[C@@H](CCCNC(=N)N)C(=O)N[C@@H](CCCNC(=N)N)C(=O)N[C@@H](CCCNC(=N)N)C(=O)N[C@@H](CCCNC(=N)N)C(=O)N[C@@H](CCCNC(=N)N)C(=O)N[C@@H](CCCNC(=N)N)C(=O)N[C@@H](CCCCNC(=S)Nc1ccc2c(c1)C(=O)OC21c2ccc(O)cc2Oc2cc(O)ccc21)C(N)=O [C12R7]
- Cytotoxicity by LDH release (in words) [2]: didn’t exhibit any significant toxicity

Compound: CCCCCCCCCCCCCCCC(=O)NCCC(=O)N[C@@H](CCCNC(=N)N)C(=O)N[C@@H](CCCNC(=N)N)C(=O)N[C@@H](CCCNC(=N)N)C(=O)N[C@@H](CCCNC(=N)N)C(=O)N[C@@H](CCCNC(=N)N)C(=O)N[C@@H](CCCNC(=N)N)C(=O)N[C@@H](CCCNC(=N)N)C(=O)N[C@@H](CCCCNC(=S)Nc1ccc2c(c1)C(=O)OC21c2ccc(O)cc2Oc2cc(O)ccc21)C(N)=O [C16R7]
- Cytotoxicity by LDH release (in words) [2]: didn’t exhibit any significant toxicity

Compound: CCCCCCCCCCCCCC(=O)NCCC(=O)N[C@@H](CCCNC(=N)N)C(=O)N[C@@H](CCCNC(=N)N)C(=O)N[C@@H](CCCNC(=N)N)C(=O)N[C@@H](CCCNC(=N)N)C(=O)N[C@@H](CCCNC(=N)N)C(=O)N[C@@H](CCCNC(=N)N)C(=O)N[C@@H](CCCNC(=N)N)C(=O)N[C@@H](CCCCNC(=S)Nc1ccc2c(c1)C(=O)OC21c2ccc(O)cc2Oc2cc(O)ccc21)C(N)=O [C14R7]
- Cytotoxicity by LDH release (in words) [2]: didn’t exhibit any significant toxicity
